Experimental data published in ChEMBL document CHEMBL5029146, “Single Diastereomers of the Clinical Anticancer ProTide Agents NUC-1031 and NUC-3373 Preferentially Target Cancer Stem Cells In Vitro” (J Med Chem, 2021).
The source made the active and inactive calls. The calls are words filed in the database; no cut-off is given here.

Assays:
KG-1a [1] = assay: Cytotoxicity against human KG-1a cells assessed as cell death incubated for 72 hrs by flow cytometry based Annexin V/7-AAD assay; format: functional
How it was run: (§1)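 Cell suspensions from confluent flasks (10^5 cells per well) exposed 72 h at 37°C, humidified 5% CO2, to compound over experimentally set concentration ranges, with drug-free controls. Cells harvested by centrifugation, Annexin V/7-AAD flow cytometry. Triplicate experiments; LC50 by non-linear regression of sigmoidal dose-response curves, mean ± SEM.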

MDA-MB-231 = assay: Cytotoxicity against human MDA-MB-231 cells incubated for 72 hrs by flow cytometry using Annexin V/7-AAD assay; format: functional; settings: read-out: LC50 (the source's name); how it was run: as §1
HCT-116 = assay: Cytotoxicity against human HCT-116 cells assessed as cell death incubated for 72 hrs by flow cytometry based Annexin V/7-AAD assay; format: functional; settings: read-out: LC50 (the source's name); how it was run: as §1
HT-29 [2] = assay: Cytotoxicity against human HT-29 cells assessed as cell death incubated for 72 hrs by flow cytometry based Annexin V/7-AAD assay; format: functional; settings: read-out: LC50 (the source's name); how it was run: as §1
SW-620 [3] = assay: Cytotoxicity against human SW-620 cells assessed as cell death incubated for 72 hrs by MTS assay; format: functional; settings: read-out: LC50 (the source's name)
How it was run: (§2)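 Contracted MTS viability test (BxPC-3, MIA PaCa-2, HT-29, SW620), cells plated the day before dosing. 72 h exposure to 9 serial 3.16-fold dilutions, highest 198 μM, then MTS for 4 h at 37°C and absorbance read. Run in duplicate; LC50 (concentration giving 50% cell death) taken from curve fit as mean.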

SW-620 [4] = assay: Potency index, ratio of 5-FU LC50 to test compound LC50 for human SW-620 cells incubated for 72 hrs by MTS assay; format: functional
How it was run: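 SW620 MTS assay: 72 h exposure to 9 serial 3.16-fold dilutions from 198 μM, MTS 4 h at 37°C, absorbance read, duplicate. LC50 from curve fit; index is 5-FU LC50 divided by test compound LC50.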

[5] = Metabolic stability in cryopreserved human hepatocytes assessed as half life at 1 uM for 60 mins by HPLC-MS/MS analysis; format: ADME, cell-based, Hepatocyte; settings: for t1/2: hepatocytes, 1 h, 1 µM
How it was run: (§3)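 Pooled cryopreserved human hepatocytes thawed, washed and resuspended in Krebs-Henseleit buffer pH 7.3. Compound at 1 μM final, incubated 0 and 60 min at 37°C/5% CO2. Quenched with acetonitrile, centrifuged; supernatant analysed by HPLC-MS/MS.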

[6] = Prodrug activation assessed as carboxypeptidase Y-mediated metabolism by measuring compound remaining within 10 mins by NMR analysis; format: ADME; settings: saccharomyces cerevisiae
How it was run: (§4)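 ProTide (3.5 mg) in acetone-d6 with Trizma buffer pH 7.6. Control 31P NMR taken, then carboxypeptidase Y (0.1 mg in Trizma) added. 31P NMR spectra (202 MHz, 25°C) collected with 64 scans every 7 min. Parent and metabolite A/C fractions followed by peak integration over time.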

LNCaP = assay: Cytotoxicity against human LNCaP cells assessed as cell death incubated for 72 hrs by flow cytometry based Annexin V/7-AAD assay; format: functional; settings: read-out: LC50 (the source's name); how it was run: as §1
BXPC-3 = assay: Cytotoxicity against human BXPC-3 cells assessed as cell death incubated for 72 hrs by MTS assay; format: functional; settings: read-out: LC50 (the source's name); how it was run: as §2
MIA PaCa-2 = assay: Cytotoxicity against human MIA PaCa-2 cells assessed as cell death incubated for 72 hrs by MTS assay; format: functional; settings: read-out: LC50 (the source's name); how it was run: as §2
KG-1a [7] = assay: Cytotoxicity against human KG-1a cells assessed as reduction in leukemic stem cells fraction >= 0.25 uM measured after 48 hrs by FACS assay; format: functional, cell-based; settings: dose microM >=0.25, time 48.0 hrs
HT-29 [8] = assay: Potency index, ratio of 5-FU LC50 to test compound LC50 for human HT-29 cells for 72 hrs by flow cytometry using Annexin V/7-AAD assay; format: functional
How it was run: (§5)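 Annexin V/7-AAD flow cytometry after 72 h exposure at 37°C, 5% CO2, drug-free controls included, triplicate. LC50 by non-linear regression. Index is reference nucleoside LC50 (5-FU for HT-29, FUDR for KG1a) divided by test compound LC50.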

[9] = Metabolic stability in cryopreserved human hepatocytes assessed as parent compound remaining at 1 uM for 60 mins by HPLC-MS/MS analysis; format: ADME, cell-based, Hepatocyte; how it was run: as §3
[10] = Prodrug activation assessed as carboxypeptidase Y-mediated metabolite A release measured within 10 mins by NMR analysis; format: ADME; settings: saccharomyces cerevisiae; how it was run: as §4
[11] = Stability in human plasma assessed as half life; format: ADME, cell-free; settings: time <=24 hrs
KG-1a [12] = assay: Cytotoxicity against human KG-1a cells assessed as viable cells at 0.25 uM for 48 hrs by FITC-PE analysis (reference value: 3.9 to 4%); format: functional
How it was run: (§6)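 KG1a AML cells were kept in RPMI with 20% foetal calf serum and penicillin/streptomycin, then exposed to a wide concentration range of each nucleoside or ProTide. Cells were stained with anti-CD34 (FITC) and anti-CD38 (PE) and read by flow cytometry. The CD34⁺/CD38⁻ stem-cell subset was expressed as a percentage of viable cells. Results are the mean ±SEM of five independent experiments.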

KG-1a [13] = assay: Cytotoxicity against human KG-1a cells assessed as viable cells at 0.5 uM for 48 hrs by FITC-PE analysis (reference value: 3.9%); format: functional; how it was run: as §6
[14] = Drug uptake in human KG-1a cell leukemic stem cells fraction assessed as intracellular accumulation at 1 uM treated for 1 hr by mass spectrometry analysis; format: ADME
How it was run: (§7)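 KG1a cells (5×10^6, DMEM + 10% FCS) exposed to 1 μM compound for 1 h, harvested, then FACS-sorted into CD34+/CD38− LSC and CD34+/CD38+ bulk fractions. Pellets lysed; intracellular triphosphate quantified by mass spectrometry against a nucleoside standard curve. Five independent experiments in triplicate, mean ± SEM.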

[15] = Drug uptake in human KG-1a cell bulk tumor fraction assessed as intracellular accumulation at 1 uM treated for 1 hr by mass spectrometry analysis; format: ADME; how it was run: as §7
KG-1a [16] = assay: Cytotoxicity against human KG-1a cells assessed as viable cells at 1 uM for 48 hrs by FITC-PE analysis (reference value: 3.9 to 4%); format: functional; how it was run: as §6
KG-1a [17] = assay: Cytotoxicity against human KG-1a cells assessed as reduction in leukemic stem cells fraction at >= 0.07 uM after 48 hrs by FACS assay; format: functional, cell-based; settings: dose microM >=0.07, time 48.0 hrs; how it was run: as §6
KG-1a [18] = assay: Cytotoxicity against human KG-1a cells assessed as reduction in leukemic stem cells fraction up to 5 uM measured after 48 hrs by FACS assay; format: functional, cell-based; settings: dose microM <=5, time 48.0 hrs
KG-1a [19] = assay: Potency index, ratio of FUDR LC50 to test compound LC50 for human KG-1a cells incubated for 72 hrs by flow cytometry using Annexin V/7-AAD assay; format: functional; how it was run: as §5
KG-1a [20] = assay: Cytotoxicity against human KG-1a cells assessed as reduction in leukemic stem cells fraction up to 2.5 uM measured after 48 hrs by FACS assay; format: functional, cell-based; settings: dose microM <=2.5, time 48.0 hrs; how it was run: as §6
[21] = Prodrug activation assessed as carboxypeptidase Y-mediated metabolite A release measured upto 120 mins by NMR analysis; format: ADME; settings: saccharomyces cerevisiae, 2 h; how it was run: as §4
[22] = Prodrug activation assessed as carboxypeptidase Y-mediated metabolite C release measured upto 120 mins by NMR analysis; format: ADME; settings: saccharomyces cerevisiae, 2 h; how it was run: as §4

## C[C@H](NP(=O)(OC[C@H]1O[C@@H](n2cc(F)c(=O)[nH]c2=O)C[C@@H]1O)Oc1cccc2ccccc12)C(=O)OCc1ccccc1 (stereo in doubt; form 3) [FOSIFLOXURIDINE NAFALBENAMIDE]
KG-1a [1]; 72 h
  LC50: 0.055 µM
MDA-MB-231; 72 h
  CC50: 2.5 µM
HCT-116; 72 h
  CC50: 2.6 µM
HT-29 [2]; 72 h
  CC50: 1.5 µM
SW-620 [3]; 72 h
  CC50: 1.46 µM
SW-620 [4]
  RatioLC50: 4
[5]
  t1/2: 47 min
[6]
  Activity: 28%

## C[C@H](N[P@](=O)(OC[C@H]1O[C@@H](n2ccc(N)nc2=O)C(F)(F)[C@@H]1O)Oc1ccccc1)C(=O)OCc1ccccc1
KG-1a [1]
  LC50: 0.31 µM
HT-29 [2]; Homo sapiens, HT-29, 72 h
  CC50: 1.5 µM
LNCaP
  CC50: 2.6 µM
BXPC-3
  CC50: 2.44 µM
MIA PaCa-2
  CC50: 0.03 µM
KG-1a [7]
  Activity: Active

## C[C@H](NP(=O)(OC[C@H]1O[C@@H](n2cc(F)c(=O)[nH]c2=O)C[C@@H]1O)Oc1cccc2ccccc12)C(=O)OCc1ccccc1 (stereo in doubt; form 2) [FOSIFLOXURIDINE NAFALBENAMIDE]
HT-29 [8]
  RatioLC50: 13
KG-1a [1]; 72 h
  LC50: 0.052 µM
MDA-MB-231; 72 h
  CC50: 3.6 µM
HCT-116; 72 h
  CC50: 4.3 µM
HT-29 [2]; 72 h
  CC50: 2.1 µM
SW-620 [3]; 72 h
  CC50: 2.37 µM
[5]
  t1/2: 53 min
[9]; hepatocytes, 1 h, 1 µM
  Stability: 40%
[10]
  Drug metabolism: Metabolite_Detected

## C[C@H](NP(=O)(OC[C@H]1O[C@@H](n2ccc(N)nc2=O)C(F)(F)[C@@H]1O)Oc1ccccc1)C(=O)OCc1ccccc1 (some centres undefined) [FOSGEMCITABINE PALABENAMIDE]
KG-1a [1]
  LC50: 0.28 µM
HT-29 [2]; Homo sapiens, HT-29, 72 h
  CC50: 1.3 µM
LNCaP
  CC50: 3.1 µM
BXPC-3
  CC50: 2.29 µM
MIA PaCa-2
  CC50: 0.1 µM
[11]
  half-life: 498 min
KG-1a [12]
  Activity: 2.7%
KG-1a [13]
  Activity: 2.5%
[14]
  Drug uptake: Active
[15]
  Drug uptake: Active
KG-1a [16]
  Activity: 1.9%

## C[C@H](NP(=O)(OC[C@H]1O[C@@H](n2cc(F)c(=O)[nH]c2=O)C[C@@H]1O)Oc1cccc2ccccc12)C(=O)OCc1ccccc1 (stereo in doubt; form 2)
KG-1a [17]
  Activity: Active

## O=c1[nH]cc(F)c(=O)[nH]1 [FLUOROURACIL]
KG-1a [1]
  LC50: 1.4 µM
MDA-MB-231; Homo sapiens, MDA-MB-231, 72 h
  CC50: 12.6 µM
HCT-116; Homo sapiens, HCT-116, 72 h
  CC50: 3.7 µM
HT-29 [2]; Homo sapiens, HT-29, 72 h
  CC50: 5.5 µM
SW-620 [3]; Homo sapiens, SW-620, 72 h
  CC50: 7.98 µM
[11]
  half-life: 8 min
KG-1a [18]
  Activity: inactive

## C[C@H](NP(=O)(OC[C@H]1O[C@@H](n2cc(F)c(=O)[nH]c2=O)C[C@@H]1O)Oc1cccc2ccccc12)C(=O)OCc1ccccc1 (stereo in doubt; form 3)
KG-1a [17]
  Activity: Active

## C[C@H](NP(=O)(OC[C@H]1O[C@@H](n2cc(F)c(=O)[nH]c2=O)C[C@@H]1O)Oc1cccc2ccccc12)C(=O)OCc1ccccc1 (stereo in doubt; form 1) [FOSIFLOXURIDINE NAFALBENAMIDE]
KG-1a [1]; 72 h
  LC50: 0.053 µM
MDA-MB-231; Homo sapiens, MDA-MB-231, 72 h
  CC50: 2.8 µM
HCT-116; Homo sapiens, HCT-116, 72 h
  CC50: 3.1 µM
HT-29 [2]; Homo sapiens, HT-29, 72 h
  CC50: 1.7 µM
SW-620 [3]; Homo sapiens, SW-620, 72 h
  CC50: 1.84 µM
[11]
  half-life: 582 min
[5]; cryopreserved hepatocytes
  half-life at 1 µM: 34 min
[9]; cryopreserved hepatocytes, read-out: Stability
  remaining at 1 h, 1 µM: 30%
KG-1a [19]
  RatioLC50: 23

## Nc1ccn([C@@H]2O[C@H](CO)[C@@H](O)C2(F)F)c(=O)n1 [GEMCITABINE]
KG-1a [1]
  LC50: 1.8 µM
HT-29 [2]; Homo sapiens, HT-29, 72 h
  CC50: 0.7 µM
LNCaP
  CC50: 2.8 µM
BXPC-3
  CC50: 0.74 µM
MIA PaCa-2
  CC50: 0.01 µM
KG-1a [12]
  Activity: 4.1%
KG-1a [13]
  Activity: 3.9%
KG-1a [20]
  Activity: inactive
KG-1a [16]
  Activity: 3.8%

## C[C@H](N[P@@](=O)(OC[C@H]1O[C@@H](n2ccc(N)nc2=O)C(F)(F)[C@@H]1O)Oc1ccccc1)C(=O)OCc1ccccc1
KG-1a [1]
  LC50: 0.25 µM
HT-29 [2]; Homo sapiens, HT-29, 72 h
  CC50: 1 µM
LNCaP
  CC50: 3.4 µM
BXPC-3
  CC50: 1.29 µM
MIA PaCa-2
  CC50: 0.19 µM
KG-1a [7]
  Activity: Active
[21]
  Drug metabolism: Metabolite_Notdetected
[22]
  Drug metabolism: Metabolite_Detected
